ChEMBL document CHEMBL1142885, “Evaluation of [11C]hemicholinium-15 and [18F]hemicholinium-15 as new potential PET tracers for the high-affinity choline uptake system in the heart” (Bioorg Med Chem, 2007)

Legend:
Settings in all cases: in vivo
Solar plexus = experiment: Biodistribution in Fisher rat solar plexus at 1 to 3 mCi, iv after 20 mins; format: ADME, organism-based
How it was run: (§1)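 Fisher rats (200–300 g) given [¹¹C]HC-15 or [¹⁸F]HC-15 (1–3 mCi, sub-pharmacologic) by tail-vein iv injection under conscious restraint. Sacrificed by decapitation under halothane anesthesia at 20 min, tissues excised and weighed, decay-corrected radioactivity gamma-counted. Expressed as %ID and %ID/g; values are the average of four rats.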

[1] = Biodistribution in Fisher rat atrioventricular node at 1 to 3 mCi, iv after 20 mins; format: ADME, organism-based; how it was run: as §1
Brain = experiment: Biodistribution in Fisher rat brain at 1 to 3 mCi, iv after 20 mins; format: ADME, organism-based; how it was run: as §1
Kidney = experiment: Biodistribution in Fisher rat kidney at 1 to 3 mCi, iv after 20 mins; format: ADME, organism-based; how it was run: as §1
Blood = experiment: Biodistribution in Fisher rat blood at 1 to 3 mCi, iv after 20 mins; format: ADME, organism-based; how it was run: as §1
[2] = Biodistribution in Fisher rat skeletal muscle s at 1 to 3 mCi, iv after 20 mins; format: ADME, organism-based, Muscle tissue; how it was run: as §1
Septum = experiment: Biodistribution in Fisher rat septum at 1 to 3 mCi, iv after 20 mins; format: ADME, organism-based; how it was run: as §1
[3] = Biodistribution in Fisher rat right ventricle at 1 to 3 mCi, iv after 20 mins; format: ADME, organism-based, Heart right ventricle; how it was run: as §1
[4] = Biodistribution in Fisher rat right atrium at 1 to 3 mCi, iv after 20 mins; format: ADME, organism-based, Cardiac atrium; how it was run: as §1
Lung = experiment: Biodistribution in Fisher rat lung at 1 to 3 mCi, iv after 20 mins; format: ADME, organism-based; how it was run: as §1
[5] = Biodistribution in Fisher rat left ventricle at 1 to 3 mCi, iv after 20 mins; format: ADME, organism-based, Heart left ventricle; how it was run: as §1
[6] = Biodistribution in Fisher rat urine at 1 to 3 mCi, iv after 20 mins; format: ADME, organism-based; how it was run: as §1
Liver = experiment: Biodistribution in Fisher rat liver at 1 to 3 mCi, iv after 20 mins; format: ADME, organism-based; how it was run: as §1
[7] = Biodistribution in Fisher rat left atrium at 1 to 3 mCi, iv after 20 mins; format: ADME, organism-based, Cardiac atrium; how it was run: as §1

| Structure (SMILES) | Drug uptake (Solar plexus) [% ID/g] | Drug uptake [1] [% ID/g] | Drug uptake (Brain) [% ID/g] | Drug uptake (Kidney) [% ID/g] | Drug uptake (Blood) [% ID/g] | Drug uptake [2] [% ID/g] | Drug uptake (Septum) [% ID/g] | Drug uptake [3] [% ID/g] | Drug uptake [4] [% ID/g] | Drug uptake (Lung) [% ID/g] | Drug uptake [5] [% ID/g] | Drug uptake [6] [% ID/g] | Drug uptake (Liver) [% ID/g] | Drug uptake [7] [% ID/g] |
| --- | --- | --- | --- | --- | --- | --- | --- | --- | --- | --- | --- | --- | --- | --- |
| C[N+]1(C[18F])CCOC(O)(c2ccccc2)C1.O=S(=O)([O-])C(F)(F)F (stereo not drawn) | 0.744 | 0.793 | 0.046 | 11.651 | 0.201 | 0.145 | 1.557 | 0.037 | 0.756 | 3.423 | 1.28 | 17.434 | 4.378 | 0.796 |
| C[N+]1([11CH3])CCOC(O)(c2ccccc2)C1.O=S(=O)([O-])C(F)(F)F (stereo not drawn) | 0.938 | 1.083 | 0.022 | 3.618 | 0.181 | 0.091 | 0.01 | 1.316 | 0.488 | 1.302 | 0.859 | 31.835 | 6.284 | 0.526 |
